The source of these data is paper PMC4535927 (Angewandte Chemie (International ed. in English), 2015).

“Also recorded” adds a separate entry of the source. Where only a bound is given, the exact number is not on record here.

Data set [1] concerns NIH3T3 HRas^G12V tumors. The data set is described as follows: Tumors induced by NIH3T3 HRas G12V cells in nu/nu mice. It is filed as in vivo. The essentials:
(§1)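 Immunodeficient nu/nu mice were injected with NIH3T3 fibroblasts transformed by RET C634Y or by HRas G12V (Ras control). Before tumors appeared, mice received test compound orally at 1.0, 3.0 or 10.0 mg/kg/day or were left untreated. Tumor formation was scored. Tumor tissue was analysed for RET and VEGFR2 phosphorylation and for MAPK and mTOR signaling.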

Data set [2] is described as follows: Pharmacokinetic properties. As to conditions: in vivo.
Data set [3] deals with T1, VEGFR2 (Homo sapiens, UniProt P35968). Put plainly: VEGFA-induced VEGFR2 phosphorylation in transfected HEK293 cells. It is filed as cell-based. As to conditions: 1.0 nM.
T1 sequence (P35968 20-1356): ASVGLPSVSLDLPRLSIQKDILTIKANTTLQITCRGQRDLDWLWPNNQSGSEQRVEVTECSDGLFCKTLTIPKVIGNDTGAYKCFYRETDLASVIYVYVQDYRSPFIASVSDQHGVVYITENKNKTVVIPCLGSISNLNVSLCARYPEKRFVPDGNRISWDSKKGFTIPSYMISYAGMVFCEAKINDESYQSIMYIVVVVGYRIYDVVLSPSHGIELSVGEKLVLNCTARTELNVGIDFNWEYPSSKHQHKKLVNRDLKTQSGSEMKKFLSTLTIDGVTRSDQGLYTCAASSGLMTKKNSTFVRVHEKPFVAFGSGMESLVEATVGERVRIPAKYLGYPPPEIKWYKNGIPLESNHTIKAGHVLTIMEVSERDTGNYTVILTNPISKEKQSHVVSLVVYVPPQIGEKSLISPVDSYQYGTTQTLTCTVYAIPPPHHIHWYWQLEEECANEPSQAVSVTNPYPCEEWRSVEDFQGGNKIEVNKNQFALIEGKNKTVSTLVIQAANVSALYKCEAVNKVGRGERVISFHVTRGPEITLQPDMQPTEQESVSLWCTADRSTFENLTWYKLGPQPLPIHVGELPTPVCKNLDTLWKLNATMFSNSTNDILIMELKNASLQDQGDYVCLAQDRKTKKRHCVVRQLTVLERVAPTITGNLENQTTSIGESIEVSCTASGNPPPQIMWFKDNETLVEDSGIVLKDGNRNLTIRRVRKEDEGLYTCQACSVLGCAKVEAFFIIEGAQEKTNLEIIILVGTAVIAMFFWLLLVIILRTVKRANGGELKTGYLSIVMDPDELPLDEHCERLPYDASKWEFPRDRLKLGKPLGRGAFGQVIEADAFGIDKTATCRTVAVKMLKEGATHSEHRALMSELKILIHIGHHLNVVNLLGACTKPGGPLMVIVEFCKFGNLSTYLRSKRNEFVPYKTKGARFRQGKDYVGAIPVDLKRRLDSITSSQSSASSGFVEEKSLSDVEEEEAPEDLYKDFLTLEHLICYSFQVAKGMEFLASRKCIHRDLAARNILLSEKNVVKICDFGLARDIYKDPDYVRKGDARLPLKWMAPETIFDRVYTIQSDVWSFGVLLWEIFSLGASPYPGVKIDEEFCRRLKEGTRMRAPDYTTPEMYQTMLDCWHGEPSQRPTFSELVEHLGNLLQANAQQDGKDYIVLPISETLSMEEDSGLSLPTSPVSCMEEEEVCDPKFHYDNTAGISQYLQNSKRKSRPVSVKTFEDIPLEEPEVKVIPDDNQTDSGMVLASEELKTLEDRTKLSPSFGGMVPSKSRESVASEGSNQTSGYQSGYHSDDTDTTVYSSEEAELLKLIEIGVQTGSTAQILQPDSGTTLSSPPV
A short description of data set [4]: One-week tolerability in mice. Type of data set: in vivo. As to conditions: increased linearly with dose, doses up to 100.0 mg/kg.
In data set [5] the target is RET^V804L (Homo sapiens, UniProt P07949, V804L). Put plainly: Cell-based RET inhibition, RET V804L.
Sequence of RET^V804L (P07949 29-1114 V804L): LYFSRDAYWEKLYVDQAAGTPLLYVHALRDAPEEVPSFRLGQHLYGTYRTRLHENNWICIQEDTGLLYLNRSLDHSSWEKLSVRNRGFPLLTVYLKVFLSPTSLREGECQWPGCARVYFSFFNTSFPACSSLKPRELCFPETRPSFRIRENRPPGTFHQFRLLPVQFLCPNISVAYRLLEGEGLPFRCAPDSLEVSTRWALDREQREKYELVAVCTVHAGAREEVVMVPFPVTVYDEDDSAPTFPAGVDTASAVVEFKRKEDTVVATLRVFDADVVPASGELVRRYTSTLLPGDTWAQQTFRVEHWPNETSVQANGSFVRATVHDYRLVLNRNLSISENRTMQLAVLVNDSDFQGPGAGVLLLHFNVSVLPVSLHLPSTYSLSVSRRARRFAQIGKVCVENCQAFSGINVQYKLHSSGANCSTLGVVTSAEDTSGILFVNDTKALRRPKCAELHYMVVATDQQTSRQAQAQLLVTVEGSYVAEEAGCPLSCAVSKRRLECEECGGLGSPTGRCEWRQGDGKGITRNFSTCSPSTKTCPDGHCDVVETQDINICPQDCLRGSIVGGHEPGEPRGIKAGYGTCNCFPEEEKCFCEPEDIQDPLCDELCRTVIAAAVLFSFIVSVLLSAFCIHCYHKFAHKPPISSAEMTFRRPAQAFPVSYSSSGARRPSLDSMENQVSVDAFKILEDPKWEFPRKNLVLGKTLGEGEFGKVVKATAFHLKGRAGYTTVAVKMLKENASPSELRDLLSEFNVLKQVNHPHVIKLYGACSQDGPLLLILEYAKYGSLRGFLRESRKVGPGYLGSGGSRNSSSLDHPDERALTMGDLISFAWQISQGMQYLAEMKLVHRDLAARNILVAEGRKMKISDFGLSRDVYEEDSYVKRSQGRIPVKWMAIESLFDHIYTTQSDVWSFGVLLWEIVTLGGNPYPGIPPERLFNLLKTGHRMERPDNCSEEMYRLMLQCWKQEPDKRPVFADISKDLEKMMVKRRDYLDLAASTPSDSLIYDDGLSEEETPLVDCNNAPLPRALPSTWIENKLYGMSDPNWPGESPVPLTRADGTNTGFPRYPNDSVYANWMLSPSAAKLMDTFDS
Data set [6] concerns RET oncoproteins. Put plainly: Cell-based phosphorylation of all tested RET oncoproteins. As to conditions: 1.0 nM.
Data set [7] deals with T2, RET^V804M (Homo sapiens, UniProt P07949, V804M). Put plainly: RET V804M kinase microfluidics separation based assay. As to conditions: read-out: IC50, RET^V804M; [ATP] = 190 μM. Type of data set: biochemical.
T2 sequence (P07949 29-1114 V804M): as the sequence (P07949 29-1114 V804L) above, with L776M counted along it
For data set [8], the target named is RET^M918T (Homo sapiens, UniProt P07949, M918T). The data set is described as follows: Cell-based RET inhibition, oncogenic RET M918T.
Sequence of RET^M918T (P07949 29-1114 M918T): as the sequence (P07949 29-1114 V804L) above, with L776V, M890T counted along it
Data set [9] deals with RET^C634Y (Homo sapiens, UniProt P07949, C634Y). The data set is described as follows: RET C634Y tyrosine phosphorylation in NIH3T3 fibroblasts. Type of data set: cell-based.
Sequence of RET^C634Y (P07949 29-1114 C634Y): as the sequence (P07949 29-1114 V804L) above, with C606Y, L776V counted along it
The target in data set [10] is T1, VEGFR2. Put plainly: VEGFA-induced VEGFR2 phosphorylation in HUVEC cells. Type of data set: cell-based. As to conditions: 1.0 nM, endogenous level.
Data set [11] concerns the target T1, VEGFR2. Put plainly: VEGFR2 kinase microfluidics separation based assay. Type of data set: biochemical. As to conditions: read-out: IC50, VEGFR2; [ATP] = 190 μM.
Data set [12] has as its target RET^C634R (Homo sapiens, UniProt P07949, C634R). The data set is described as follows: Cell-based RET inhibition, oncogenic RET C634R. As to conditions: compared with predecessor compounds 1, 2 and 3a.
Data set [13] concerns parental NIH3T3 cells. Put plainly: Growth of parental NIH3T3 cells. As to conditions: up to 100.0 nM. Type of data set: cell-based.
Data set [14] deals with T2, RET^V804M. The data set is described as follows: Cell-based RET inhibition, RET V804M.
In data set [15] the test system is NIH3T3 RET^C634Y cells. Put plainly: In vitro cell proliferation of NIH3T3 RET C634Y. It is filed as cell-based. As to conditions: read-out: IC50, cell proliferation.
Data set [16] concerns the target RET (Homo sapiens, UniProt P07949). Put plainly: RET kinase microfluidics separation based assay. As to conditions: read-out: IC50, RET; [ATP] = 190 μM; means of at least three experiments. It is filed as biochemical. An outline of the steps:
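Recombinant RET activity measured by a microfluidic separation-based kinase assay at [ATP] 190 µM. IC50 values are means of at least three independent experiments.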

For data set [17], the system named is NIH3T3 RET^C634Y tumors. Put plainly: Tumors induced by NIH3T3 RET C634Y cells in nu/nu mice. Type of data set: in vivo. An outline of the steps: as §1
For data set [18], the target named is T2, RET^V804M. As to conditions: cited from earlier work.

Sequence of RET (P07949 29-1114): as the sequence (P07949 29-1114 V804L) above, with L776V counted along it
Sequence of RET^C634R (P07949 29-1114 C634R): as the sequence (P07949 29-1114 V804L) above, with C606R, L776V counted along it

For the compound `Cn1cc(-c2ccc3c(c2)ncn3-c2ccc(CC(=O)Nc3cc(C(C)(C)C)on3)cc2)cn1` [Pz-1], the “VEGFR2 phosphorylation in tumors” value in data set [1] (Ras driven tumors, 1.0 mg/kg) is “inhibited VEGFR2 phosphorylation”; in [17] (RET driven tumors, 1.0 mg/kg), “inhibited VEGFR2 phosphorylation; also recorded: blocked phosphorylation”. Further, the “MAPK signaling in tumors” value in data set [1] (Ras tumors, 10.0 mg/kg) is “no effect”. The Pharmacokinetic properties result in [2] was “highly favorable”. Also, the “VEGFA-induced VEGFR2 phosphorylation” value in data set [3] and in data set [10] was “inhibiting VEGFA-induced VEGFR2 phosphorylation” in each case. Further, the “Alanine transaminase (ALT)” value in data set [4] is “remaining within a normal range”. Moreover, the “Activity against RET^V804L” value in data set [5] is on record as “highly effective”. Besides, the “Phosphorylation of RET oncoproteins / clinically relevant RET mutants” value in data set [6] is “strongly inhibited”. In addition, the IC50 was less than 1 nM in data set [7], less than 1 nM in [11], 0.5 nM in data set [15] and less than 1 nM in data set [16]. For the same compound, the “Activity against RET^M918T” value in data set [8] is “highly effective”. Moreover, the “RET^C634Y tyrosine phosphorylation” value in data set [9] is on record as “efficient inhibition”. The “RET inhibitory activity towards oncogenic RET^C634R” value in data set [12] is recorded as “increased RET inhibitory activity”. Besides, the Growth inhibition result in data set [13] is reported as “did not exert detectable growth inhibition”. The “Activity against RET^V804M” value in [14] is “highly effective”. Besides, in data set [17] (1.0 mg/kg/day per os), the “Formation of RET-driven tumors” value was “completely blocked; also recorded: abrogated formation of tumors”. Besides, the “RET phosphorylation in tumor tissue” value in data set [17] (1.0 mg/kg/day per os) is listed as “blocked phosphorylation”. The “MAPK and mTOR mitogenic signaling cascades in tumors” value in data set [17] (RET-driven tumors) was “able to inhibit”. In [17] (nu/nu mice, PO 1.0, 3.0 or 10.0 mg/kg/day), the “Formation of tumors induced by RET^C634Y” value is “completely prevented formation of tumors”.

In the case of `COc1cc2nccc(Oc3ccc(NC(=O)C4(C(=O)Nc5ccc(F)cc5)CC4)cc3)c2cc1OC` [cabozantinib], the “Response of RET^V804M to the drug” value in [18] is reported as “refractory”.
